Test results: ChEMBL document CHEMBL4390684, “The synthesis of 4,6-diaryl-2-pyridones and their bioactivation in CYP1 expressing breast cancer cells” (Bioorg Med Chem Lett, 2019)

Columns and labels:
MCF7 [1] = assay: Antiproliferative activity against ER positive human MCF7 cells expressing low level of CYP assessed as reduction in cell viability measured after 96 hrs by MTT assay; format: functional, cell-based; conditions: MCF7, 96 h
Method in brief: (§1)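 Antiproliferative IC50 values were determined in MCF-7, MDA-MB-468, TCDD-treated MCF-7 (high CYP1A1 expression) and non-tumour MCF-10A breast cells. Each value is the mean of two independent experiments run in quadruplicate.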

MCF7 [2] = assay: Antiproliferative activity against […]-induced ER positive human MCF7 cells expressing CYP1A1 assessed as reduction in cell viability after 96 hrs by MTT assay; format: functional, cell-based; conditions: MCF7, 96 h; method in brief: as §1
MCF7 [3] = assay: Activation factor, ratio of antiproliferative IC50 of ER positive human MCF7 cells expressing low level of CYP to antiproliferative IC50 of […]-induced ER positive human MCF7 cells expressing CYP1A1; format: functional
[4] = Selectivity index, ratio of IC50 for human MCF10A cells to IC50 for human MDA-MB-468 cells expressing CYP1A1 and CYP1B1; format: toxicity; conditions: read-out: Ratio IC50
MDA-MB-468 [5] = assay: Antiproliferative activity against ER negative human MDA-MB-468 cells expressing CYP1A1 and CYP1B1 assessed as reduction in cell viability measured after 96 hrs by MTT assay; format: functional, cell-based; conditions: MDA-MB-468, 96 h; method in brief: as §1
MCF-10A [6] = assay: Cytotoxicity against human MCF10A cells assessed as reduction in cell viability after 96 hrs by MTT assay; format: cell-based; method in brief: as §1
MCF7 [7] = assay: Antiproliferative activity against ER positive human MCF7 cells expressing low level of CYP assessed as reduction in cell viability in presence of CYP 1 inhibitor alpha-naphthoflavone at 1 uM measured after 96 hrs by MTT assay; format: functional, cell-based; conditions: MCF7, 96 h
MCF7 [8] = assay: Antiproliferative activity against […]-induced ER positive human MCF7 cells expressing CYP1A1 assessed as reduction in cell viability in presence of CYP 1 inhibitor alpha-naphthoflavone measured after 96 hrs by MTT assay; format: functional, cell-based; conditions: MCF7, 96 h
MDA-MB-468 [9] = assay: Antiproliferative activity against ER negative human MDA-MB-468 cells expressing CYP1A1 and CYP1B1 assessed as reduction in cell viability in presence of CYP 1 inhibitor alpha-naphthoflavone at 1 uM measured after 96 hrs by MTT assay; format: functional, cell-based; conditions: MDA-MB-468, 96 h
MCF-10A [10] = assay: Antiproliferative activity against human MCF10A cells assessed as reduction in cell viability in presence of CYP 1 inhibitor alpha-naphthoflavone at 1 uM measured after 96 hrs by MTT assay
CYP1A1 = target: T1, CYP1A1 (Homo sapiens, UniProt P04798); assay: Drug metabolism in supersomes expressing human CYP1A1 and coexpressing NADPH reductase assessed as CYP1A1-mediated drug metabolism by measuring compound half life at 10 uM in the presence of NADPH measured at 5 mins interval for 25 mins by reverse phase HPLC analysis; format: ADME
T1 sequence (P04798 whole entry): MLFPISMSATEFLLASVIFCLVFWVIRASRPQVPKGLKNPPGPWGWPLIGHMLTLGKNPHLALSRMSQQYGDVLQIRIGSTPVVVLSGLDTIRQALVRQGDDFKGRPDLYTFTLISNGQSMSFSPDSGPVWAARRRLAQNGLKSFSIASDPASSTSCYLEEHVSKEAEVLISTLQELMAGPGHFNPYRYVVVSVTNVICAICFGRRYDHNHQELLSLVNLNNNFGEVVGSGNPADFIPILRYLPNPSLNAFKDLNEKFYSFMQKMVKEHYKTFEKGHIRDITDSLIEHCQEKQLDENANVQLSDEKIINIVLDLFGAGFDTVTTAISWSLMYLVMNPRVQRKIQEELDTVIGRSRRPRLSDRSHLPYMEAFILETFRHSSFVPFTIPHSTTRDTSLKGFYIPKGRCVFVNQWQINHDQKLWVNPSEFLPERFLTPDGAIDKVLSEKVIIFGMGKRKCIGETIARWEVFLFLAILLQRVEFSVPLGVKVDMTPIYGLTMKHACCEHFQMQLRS
Method in brief: (§2)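 Substrate was incubated with insect-cell Supersomes expressing human CYP1A1 or CYP1B1 plus NADPH reductase, at 20 pmol/mL CYP. Controls used non-CYP Supersomes, or omitted the compound, NADPH or active enzyme. Duplicate samples were taken every 5 min and quenched with ice-cold acetonitrile. After centrifugation, the supernatant was analysed by reverse-phase HPLC for parent depletion (half-life) and metabolite peaks.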

CYP1B1 = target: T2, CYP1B1 (Homo sapiens, UniProt Q16678); assay: Drug metabolism in supersomes expressing human CYP1B1 and coexpressing NADPH reductase assessed as CYP1B1-mediated drug metabolism by measuring compound half life at 10 uM in the presence of NADPH measured at 5 mins interval for 25 mins by reverse phase HPLC analysis; format: ADME; method in brief: as §2
T2 sequence (Q16678 whole entry): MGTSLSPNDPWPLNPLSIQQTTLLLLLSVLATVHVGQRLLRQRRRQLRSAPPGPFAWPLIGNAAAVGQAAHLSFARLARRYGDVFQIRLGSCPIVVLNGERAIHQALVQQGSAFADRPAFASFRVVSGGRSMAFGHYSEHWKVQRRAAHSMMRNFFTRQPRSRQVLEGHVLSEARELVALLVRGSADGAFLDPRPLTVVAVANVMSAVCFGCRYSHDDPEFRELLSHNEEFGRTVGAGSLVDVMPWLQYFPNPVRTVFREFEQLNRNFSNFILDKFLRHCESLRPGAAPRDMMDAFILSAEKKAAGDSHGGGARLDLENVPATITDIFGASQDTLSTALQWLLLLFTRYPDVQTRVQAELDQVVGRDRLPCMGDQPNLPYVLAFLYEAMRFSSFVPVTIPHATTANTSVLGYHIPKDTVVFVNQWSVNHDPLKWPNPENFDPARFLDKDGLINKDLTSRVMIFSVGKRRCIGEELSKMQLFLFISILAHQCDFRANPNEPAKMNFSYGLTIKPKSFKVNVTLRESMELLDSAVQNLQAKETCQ

Cytochrome P450 1A1 = target: T3, Cytochrome P450 1A1 (Homo sapiens, UniProt P04798); assay: Drug metabolism in supersomes expressing human CYP1A1 and coexpressing NADPH reductase assessed as CYP1A1-mediated 4-(3,4-Dihydroxyphenyl)-6-(2,4-dimethoxyphenyl)-1H-pyridin-2-one formation at 10 uM in the presence of NADPH measured at 5 mins interval for 25 mins by reverse phase HPLC method; format: ADME; conditions: recombinant enzyme; method in brief: as §2
T3 sequence (P04798 whole entry): T1 sequence (P04798 whole entry)

Cytochrome P450 1B1 [11] = target: T4, Cytochrome P450 1B1 (Homo sapiens, UniProt Q16678); assay: Drug metabolism in supersomes expressing human CYP1B1 and coexpressing NADPH reductase assessed as CYP1B1-mediated 4-(3,4-Dihydroxyphenyl)-6-(2,4-dimethoxyphenyl)-1H-pyridin-2-one formation at 10 uM in the presence of NADPH measured at 5 mins interval for 25 mins by reverse phase HPLC method; format: ADME; conditions: recombinant enzyme; method in brief: as §2
T4 sequence (Q16678 whole entry): T2 sequence (Q16678 whole entry)

Cytochrome P450 1B1 [12] = target: T4, Cytochrome P450 1B1; assay: Drug metabolism in supersomes expressing human CYP1B1 and coexpressing NADPH reductase assessed as CYP1B1-mediated second metabolite retention time at 10 uM in the presence of NADPH measured at 5 mins interval for 25 mins by reverse phase HPLC method; format: ADME; conditions: recombinant enzyme; method in brief: as §2

| SMILES | IC50 (MCF7 [1]) [µM] | IC50 (MCF7 [2]) [µM] | Ratio IC50 (MCF7 [3]) | selectivity ratio [4] | IC50 (MDA-MB-468 [5]) [µM] | IC50 (MCF-10A [6]) [µM] | IC50 (MCF7 [7]) [µM] | IC50 (MCF7 [8]) [µM] | IC50 (MDA-MB-468 [9]) [µM] | IC50 (MCF-10A [10]) [µM] | half-life at 10 µM (CYP1A1) [min] | half-life at 10 µM (CYP1B1) [min] | Drug metabolism (Cytochrome P450 1A1) | Drug metabolism (Cytochrome P450 1B1 [11]) | Retention_time (Cytochrome P450 1B1 [12]) [min] |
| --- | --- | --- | --- | --- | --- | --- | --- | --- | --- | --- | --- | --- | --- | --- | --- |
| CCCOc1ccc(-c2cc(-c3ccc(OC)cc3OC)[nH]c(=O)c2)cc1 | 45 | 9 | 5 | 125 | 0.4 | 50 |  |  |  |  |  |  |  |  |  |
| COc1ccc(-c2cc(-c3ccc(OC)c(OC)c3)cc(=O)[nH]2)c(OC)c1 | 1 | 0.4 | 2.5 | 100 | 0.5 | 50 |  |  |  |  |  |  |  |  |  |
| COc1ccc(-c2cc(-c3ccc4c(c3)OCO4)cc(=O)[nH]2)c(OC)c1OC | 12 | 10 | 1.2 | > 12.5 | 8 | > 100 |  |  |  |  |  |  |  |  |  |
| COc1ccc(-c2cc(-c3ccc4c(c3)OCCO4)cc(=O)[nH]2)c(OC)c1 | 2.5 | 3 | 0.8 | 12 | 0.5 | 6 |  |  |  |  |  |  |  |  |  |
| COc1ccc(-c2cc(-c3ccc4c(c3)OCO4)cc(=O)[nH]2)cc1 | > 100 | > 100 |  | > 100 | 1 | > 100 |  |  |  |  |  |  |  |  |  |
| COc1ccc(/C=C\c2cc(OC)c(OC)c(OC)c2)cc1O [COMBRETASTATIN A4] |  | 0.002 | 1 | 0.53 | 0.003 | 0.0016 |  |  |  |  |  |  |  |  |  |
| O=c1cc(-c2ccc3c(c2)OCO3)cc(-c2ccccc2)[nH]1 | 1.6 | 0.8 | 2 | 3.1 | 0.8 | 2.5 |  |  |  |  |  |  |  |  |  |
| CCCOc1ccc(-c2cc(-c3ccc(OC)c(OC)c3)[nH]c(=O)c2)cc1 | 60 | 20 | 3 | 389 | 0.18 | 70 |  |  |  |  |  |  |  |  |  |
| COc1ccccc1-c1cc(-c2ccc3c(c2)OCO3)cc(=O)[nH]1 | 7 | 3.5 | 2 | 40 | 0.7 | 28 |  |  |  |  |  |  |  |  |  |
| COc1ccc(-c2cc(-c3ccc4c(c3)OCO4)cc(=O)[nH]2)c(OC)c1 | 9 | 1.8 | 5 | 1000 | 0.04 | 40 | 12 | 9 | > 100 | > 100 | 12.9 | 30.1 | Metabolite_Detected | Metabolite_Detected | 9.22 |
